Legend:
[1] = Drug metabolism in dog liver microsomes assessed as compound level by measuring UV-area at 3 uM in presence of NADPH incubated for 60 mins by UPLC-UV/QTOF MS analysis; assay type: ADME, Canis lupus familiaris, Microsome; settings: 1 h
How it was run: (§1)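 Each incubation held liver microsomes (human, monkey, dog, rat or mouse) at 0.5 mg/mL with 3.0 μM compound in 100 mM potassium phosphate, pH 7.4. After 3 min prewarming at 37 °C, the reaction was started with 1 mM NADPH. It was stopped at 60 min with ice-cold acetonitrile. Parent remaining and metabolites were judged from relative UV area.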

[2] = Cytotoxicity in human HepG2.2.15 cells assessed as reduction in cell viability incubated for 8 days by MTT assay; assay type: cell-based, HepG2 2.2.15
How it was run: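 This was run in the same 8-day HepG2.2.15 cultures. After the medium was removed, MTT was added (final 2.5 mg/mL) for 1 h at 37 °C. Cells were lysed in 10% SDS/50% DMF, pH 7.2, and OD was read at 570 nm to give % cell death. CC50 was averaged with SD from at least two independent determinations.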

[3] = Retention time of the compound by […]; assay type: physicochemical
[4] = Drug metabolism in human liver microsomes assessed as compound level by measuring UV-area at 3 uM in presence of NADPH incubated for 60 mins by UPLC-UV/QTOF MS analysis; assay type: ADME, Microsome; settings: 1 h; how it was run: as §1
[5] = Drug metabolism in monkey liver microsomes assessed as compound level by measuring LC-MS area of metabolite-M1 at 3 uM in presence of NADPH incubated for 60 mins by UPLC-UV/QTOF MS analysis; assay type: ADME, Macaca mulatta, Microsome; settings: rhesus monkey, 1 h; how it was run: as §1
[6] = Drug metabolism in dog liver microsomes at 3 uM in presence of NADPH incubated for 60 mins by UPLC-UV/QTOF MS analysis relative to control; assay type: ADME, Canis lupus familiaris, Microsome; settings: read-out: Drug metabolism; how it was run: as §1
[7] = Drug metabolism in mouse liver microsomes assessed as compound level by measuring UV-area of metabolite-M2 at 3 uM in presence of NADPH incubated for 60 mins by UPLC-UV/QTOF MS analysis; assay type: ADME, Microsome; settings: 1 h; how it was run: as §1
[8] = Drug metabolism in monkey liver microsomes assessed as compound level by measuring UV-area at 3 uM in presence of NADPH incubated for 60 mins by UPLC-UV/QTOF MS analysis; assay type: ADME, Macaca mulatta, Microsome; settings: rhesus monkey, 1 h; how it was run: as §1
[9] = Half life in Sprague-Dawley rat at 2 mg/kg, iv dosed as single administration; assay type: ADME, organism-based; settings: in vivo
[10] = Drug metabolism in mouse liver microsomes at 3 uM in presence of NADPH incubated for 60 mins by UPLC-UV/QTOF MS analysis relative to control; assay type: ADME, Microsome; how it was run: as §1
[11] = Drug metabolism in mouse liver microsomes assessed as compound level by measuring LC-MS area of metabolite-M2 at 3 uM in presence of NADPH incubated for 60 mins by UPLC-UV/QTOF MS analysis; assay type: ADME, Microsome; settings: 1 h; how it was run: as §1
[12] = Cmax in Sprague-Dawley rat at 20 mg/kg, po dosed as single administration; assay type: ADME, organism-based; design: dose 20 mg/kg, route oral; settings: in vivo
[13] = Half life in Sprague-Dawley rat at 20 mg/kg, po dosed as single administration; assay type: ADME, organism-based; settings: in vivo
Hepatitis B virus = assay: Antiviral activity against Hepatitis B virus assessed as reduction in HBV DNA-free capsid formation; assay type: functional, organism-based
[14] = AUC (0 to t) in Sprague-Dawley rat at 20 mg/kg, po dosed as single administration; assay type: ADME, organism-based; settings: in vivo
[15] = Drug metabolism in monkey liver microsomes at 3 uM in presence of NADPH incubated for 60 mins by UPLC-UV/QTOF MS analysis relative to control; assay type: ADME, Macaca mulatta, Microsome; settings: rhesus monkey, read-out: Drug metabolism; how it was run: as §1
[16] = Oral bioavailability in Sprague-Dawley rat at 20 mg/kg dosed as single administration; assay type: ADME, organism-based; settings: in vivo
[17] = Drug metabolism in rat liver microsomes assessed as compound level by measuring LC-MS area at 3 uM in presence of NADPH incubated for 60 mins by UPLC-UV/QTOF MS analysis; assay type: ADME, Microsome; settings: 1 h; how it was run: as §1
[18] = AUC (0 to t) in Sprague-Dawley rat at 2 mg/kg, iv dosed as single administration; assay type: ADME, organism-based; settings: in vivo
[19] = Drug metabolism in human liver microsomes assessed as compound level by measuring LC-MS area of metabolite-M1 at 3 uM in presence of NADPH incubated for 60 mins by UPLC-UV/QTOF MS analysis; assay type: ADME, Microsome; settings: 1 h; how it was run: as §1
[20] = Toxicity in human HepG2.2.15 cells; assay type: cell-based, HepG2 2.2.15
How it was run: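 HepG2.2.15 cells seeded at 4 × 10³ cells/well and exposed to a range of compound concentrations for 8 days. MTT (final 2.5 mg/mL) was added for 1 h at 37 °C, then cells were lysed in 10% SDS/50% DMF, pH 7.2. OD was read at 570 nm and % cell death calculated. CC50 is the mean ± SD of at least two independent determinations.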

[21] = Drug metabolism in mouse liver microsomes assessed as compound level by measuring UV-area of metabolite-M1 at 3 uM in presence of NADPH incubated for 60 mins by UPLC-UV/QTOF MS analysis; assay type: ADME, Microsome; settings: 1 h; how it was run: as §1
[22] = Drug metabolism in human liver microsomes assessed as compound level by measuring LC-MS area at 3 uM in presence of NADPH incubated for 60 mins by UPLC-UV/QTOF MS analysis; assay type: ADME, Microsome; settings: 1 h; how it was run: as §1
[23] = Drug metabolism in rat liver microsomes at 3 uM in presence of NADPH incubated for 60 mins by UPLC-UV/QTOF MS analysis relative to control; assay type: ADME, Microsome; settings: read-out: Drug metabolism; how it was run: as §1
[24] = Drug metabolism in mouse liver microsomes assessed as compound level by measuring LC-MS area at 3 uM in presence of NADPH incubated for 60 mins by UPLC-UV/QTOF MS analysis; assay type: ADME, Microsome; settings: 1 h; how it was run: as §1
[25] = Drug level in CD1 mouse liver at 20 mg/kg, po dosed as single administration measured up to 24 hrs; assay type: ADME, organism-based; settings: in vivo
How it was run: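 ICR (CD-1) mice were dosed orally at 20 mg/kg. At set times (1, 3, 8 and 24 h), blood was taken from the heart and portal vein under isoflurane anesthesia and spun to plasma. Livers were removed after portal vein perfusion, rinsed in saline, weighed and homogenized in saline (5 mL/g). Samples were analysed by UPLC–MS/MS in positive electrospray mode.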

[26] = Drug metabolism in dog liver microsomes assessed as compound level by measuring LC-MS area at 3 uM in presence of NADPH incubated for 60 mins by UPLC-UV/QTOF MS analysis; assay type: ADME, Canis lupus familiaris, Microsome; settings: 1 h; how it was run: as §1
[27] = Drug metabolism in human liver microsomes assessed as compound level by measuring UV-area of metabolite-M1 at 3 uM in presence of NADPH incubated for 60 mins by UPLC-UV/QTOF MS analysis; assay type: ADME, Microsome; settings: 1 h; how it was run: as §1
[28] = Drug metabolism in rat liver microsomes assessed as compound level by measuring LC-MS area of metabolite-M1 at 3 uM in presence of NADPH incubated for 60 mins by UPLC-UV/QTOF MS analysis; assay type: ADME, Microsome; settings: 1 h; how it was run: as §1
[29] = Drug metabolism in mouse liver microsomes assessed as compound level by measuring LC-MS area of metabolite-M1 at 3 uM in presence of NADPH incubated for 60 mins by UPLC-UV/QTOF MS analysis; assay type: ADME, Microsome; settings: 1 h; how it was run: as §1
[30] = Drug metabolism in human liver microsomes at 3 uM in presence of NADPH incubated for 60 mins by UPLC-UV/QTOF MS analysis relative to control; assay type: ADME, Microsome; settings: read-out: Drug metabolism; how it was run: as §1

Compound: Cc1cc(-c2ccc(F)nc2F)nn(Cc2ccc(Cl)cc2)c1=O
- Activity [1]: 26.3 ×10³ No_unit
- CC50 at 192 h [2]: 83.8 µM
- Retention_time [3]: 7.3 min
- Activity [4]: 82 ×10³ No_unit
- Activity [5]: 8.3 ×10³ No_unit
- metabolised at 1 h, 3 µM [6]: 79%
- Activity [7]: 15.4 ×10³ No_unit
- Activity [8]: 34.1 ×10³ No_unit
- t1/2 [9]: 2.03 h
- metabolised at 1 h, 3 µM [10]: > 95%
- Activity [11]: 0.79 ×10³ No_unit
- Cmax [12]: 352 ng/mL
- half-life [13]: 2.96 h
- IC50 (Hepatitis B virus): 0.087 µM
- AUC(0-t) [14]: 1100 ng·h/mL
- metabolised at 1 h, 3 µM [15]: 73%
- bioavailability [16]: 25.3%
- Activity [17]: 7.4 ×10³ No_unit
- AUC(0-t) [18]: 428 ng·h/mL
- Activity [19]: 2.64 ×10³ No_unit
- CC50 [20]: 90.6 µM
- Activity [21]: 117 ×10³ No_unit
- Activity [22]: 13.5 ×10³ No_unit
- metabolised at 1 h, 3 µM [23]: 64%
- Activity [24]: 1 ×10³ No_unit
- Drug uptake [25]: Not Active
- Activity [26]: 3.09 ×10³ No_unit
- Activity [27]: 51.3 ×10³ No_unit
- Activity [28]: 3.05 ×10³ No_unit
- Activity [29]: 10.3 ×10³ No_unit
- metabolised at 1 h, 3 µM [30]: 34%

From ChEMBL document CHEMBL4619801, “Discovery of Phthalazinone Derivatives as Novel Hepatitis B Virus Capsid Inhibitors” (J Med Chem, 2020)
